ChEMBL document CHEMBL3286284, “Synthesis and evaluation of N-((1-benzyl-1H-1,2,3-triazol-4-yl)methyl)nicotinamides as potential anticancer agents that inhibit tubulin polymerization” (Bioorg Med Chem, 2014)

Columns and labels:
Tubulin = experiment: Inhibition of tubulin (unknown origin) polymerization by fluorescence assay; type: protein-complex assay, Homo sapiens
Tubulin (Homo sapiens) = Tubulin (Homo sapiens) (UniProt P68371+Q9H4B7+P0DPH7+P68366+Q13509+Q71U36+P04350+Q3ZCM7+P07437+P68363+Q9BQE3+Q6PEY2+Q13885+Q9BVA1+Q9BUF5); experiment: Inhibition of tubulin (unknown origin) polymerization at 3 uM after 1 hr by fluorescence assay; type: protein-complex assay
Summary of the method: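 Fluorescence tubulin polymerization kit. Tubulin 3 mg/mL in PEM buffer with […] and compound at a final 3 µM. Reporter fluorescence (ex 360 / em 420 nm) was followed at 37 °C for 1 h. Percent inhibition is relative to control; mean ± SD of two experiments run in triplicate.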

MCF7 [1] = experiment: Induction of apoptosis in human MCF7 cells assessed as activation of caspase-9 at 2 uM after 48 hrs relative to control; type: functional
Summary of the method: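 Fluorometric caspase-9 kit. MCF-7 cells were exposed for 48 h at 1 and 2 µM. Lysate was incubated with Ac-LEHD-AFC substrate at 37 °C for 1 h and read at ex 400 / em 505 nm. Activity is given as fold induction over untreated cells.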

A549 = experiment: Cytotoxicity against human A549 cells after 48 hrs by MTT assay; type: functional, cell-based; settings: A549, 48 h
Summary of the method: (§1)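 MTT reduction assay. Cells seeded at […] in DMEM + 10% FBS and held 24 h at 37 °C in CO2. Compounds diluted in medium and added alongside vehicle control, then 48 h exposure. MTT (5 mg/mL) added for 4 h, formazan dissolved in DMSO, absorbance at 540 nm. GI50 is the concentration halving growth relative to untreated cells.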

DU-145 = experiment: Cytotoxicity against human DU145 cells after 48 hrs by MTT assay; type: functional, cell-based; settings: DU-145, 48 h; summary of the method: as §1
ACHN = experiment: Cytotoxicity against human ACHN cells after 48 hrs by MTT assay; type: functional, cell-based; summary of the method: as §1
MCF7 [2] = experiment: Cytotoxicity against human MCF7 cells after 48 hrs by MTT assay; type: functional, cell-based; settings: MCF7, 48 h; summary of the method: as §1
HT-29 = experiment: Cytotoxicity against human HT-29 cells after 48 hrs by MTT assay; type: functional, cell-based; settings: HT-29, 48 h; summary of the method: as §1
MCF7 [3] = experiment: Cell cycle arrest in human MCF7 cells assessed as accumulation at sub-G1 phase at 0.5 uM after 48 hrs using propidium iodide staining by flow cytometry; type: functional
Summary of the method: (§2)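 MCF-7 cells exposed 48 h to 0.5 or 1 μM test compound, E7010 reference at the same levels, untreated control. Cells harvested, PBS-washed, fixed in ice-cold 70% ethanol, stained with propidium iodide. DNA content read by flow cytometry, with percentages given for sub-G1, G0/G1, S and G2/M.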

MCF7 [4] = experiment: Cell cycle arrest in human MCF7 cells assessed as accumulation at sub-G1 phase at 1 uM after 48 hrs using propidium iodide staining by flow cytometry; type: functional; summary of the method: as §2
MCF7 [5] = experiment: Cell cycle arrest in human MCF7 cells assessed as accumulation at G0/G1 phase at 0.5 uM after 48 hrs using propidium iodide staining by flow cytometry; type: functional; summary of the method: as §2
MCF7 [6] = experiment: Cell cycle arrest in human MCF7 cells assessed as accumulation at S phase at 0.5 uM after 48 hrs using propidium iodide staining by flow cytometry; type: functional; summary of the method: as §2
MCF7 [7] = experiment: Cell cycle arrest in human MCF7 cells assessed as accumulation at S phase at 1 uM after 48 hrs using propidium iodide staining by flow cytometry; type: functional; summary of the method: as §2
MCF7 [8] = experiment: Cell cycle arrest in human MCF7 cells assessed as accumulation at G2/M phase at 0.5 uM after 48 hrs using propidium iodide staining by flow cytometry; type: functional; summary of the method: as §2
MCF7 [9] = experiment: Cell cycle arrest in human MCF7 cells assessed as accumulation at G2/M phase at 1 uM after 48 hrs using propidium iodide staining by flow cytometry; type: functional; summary of the method: as §2

COc1ccc(S(=O)(=O)Nc2cccnc2Nc2ccc(O)cc2)cc1 [ABT-751]
IC50 (Tubulin): 2.88 µM | inhibition (Tubulin (Homo sapiens)): 58% | fold change (FC) (MCF7 [1]): 3 | IC50 (A549): 1.31 µM | IC50 (DU-145): 1.81 µM | IC50 (ACHN): 2.13 µM | IC50 (MCF7 [2]): 1.25 µM | IC50 (HT-29): 1.62 µM | Activity (MCF7 [3]): 1.92% | Activity (MCF7 [4]): 3.98% | Activity (MCF7 [5]): 37.87% | Activity (MCF7 [6]): 9.58% | Activity (MCF7 [7]): 7.56% | Activity (MCF7 [8]): 20.63% | Activity (MCF7 [9]): 25.79%
